Experimental data of several laboratories.
Protocols differ between the studies behind these lines.
Method: competition with immobilised ligand
JAK2 JH1: Tyrosine-protein kinase JAK2, JH1 (JAK2, Homo sapiens, UniProt O60674)
JAK2: Tyrosine-protein kinase JAK2 (JAK2, Homo sapiens, UniProt O60674)

SMILES | target | read-out | tested at | remaining binding [%]
CC1CCCN1c1nccc(-c2cnn3ncccc23)n1 (stereo not shown) | JAK2 JH1 | cell-free assay | 1 µM | 98
O=C(NCC1CCOCC1)c1n[nH]cc1NC(=O)c1c(F)cccc1F | JAK2 JH1 | binding | 1 µM | 85
CNC(=O)Nc1ccc2c(c1)[C@@]1(CC2)OC(=O)N(CC(=O)N(Cc2ccc(F)cc2)[C@@H](C)C(F)(F)F)C1=O | JAK2 JH1 | cell-free assay | 1 µM | 100
O=C(c1ccc(Nc2ncc(Cl)c(-c3ccc(Cl)s3)n2)cc1)N1CCC(N2CCCC2)CC1 | JAK2 JH1 | binding | 1 µM | 1.3
CC(=O)N1CCC(c2ccc(C(=O)NC3=NCCN3)cc2C(F)(F)F)CC1 | JAK2 JH1 | cell-free assay | 1 µM | 100
COc1ncc2cc3ccccc3nc2c1C#N | JAK2 JH1 | cell-free assay | 5 µM | 88
C[C@H](c1cccc(C#N)c1)n1cc(Cl)cc(C(N)=O)c1=N | JAK2 JH1 | cell-free assay | 1 µM | 100
CN(CCCC(F)(F)F)c1nccc(-c2cnn3ncccc23)n1 | JAK2 JH1 | cell-free assay | 1 µM | 94
COc1ccc2c(O[C@@H]3C[C@H]4C(=O)N[C@]5(C(=O)O)CC5/C=C\CCCCC[C@H](NC(=O)OC5CCCC5)C(=O)N4C3)cc(-c3csc(NC(=O)C(C)C)n3)nc2c1C (stereo partly shown) | JAK2 JH1 | cell-free assay | 1 µM | 64
CC(C)(C)c1ccc(-c2nc(CBr)nn2-c2cccc(O)c2)cc1 | JAK2 | cell-free assay | 10 µM | 67
COc1cnc(Nc2cccc(S(N)(=O)=O)c2)nc1N1CCN(c2ccccc2)CC1 | JAK2 JH1 | binding | 1 µM | 14
C[C@@H]1CN(c2ccc3ncc(-c4ccc5[nH]nc(C6CC6)c5c4)n3n2)C[C@H](C)O1 | JAK2 | binding | 50 nM | 100
N[C@@H]1CCN(c2nccc(-c3cnn4ncccc34)n2)C1 | JAK2 JH1 | cell-free assay | 1 µM | 100
c1cncc(-c2cccc(Nc3nccc(NC4CCCCC4)n3)c2)c1 | JAK2 JH1 | binding | 10 µM | 0.05
CCN1CCN(Cc2ccc(C(=O)Nc3ccc(C)c(Oc4ccc5c(c4)CC(=O)N5)c3)cc2C(F)(F)F)CC1 | JAK2 JH1 | binding | 1 µM | 91
O=C(NCCCN1CCOCC1)c1ccc(Nc2ncc(Cl)c(-c3ccc(Cl)s3)n2)cc1 | JAK2 JH1 | binding | 1 µM | 2.9
COc1cnc(Nc2cccc(S(N)(=O)=O)c2)nc1N1CCN(c2ccccc2)C(=O)C1 | JAK2 JH1 | binding | 1 µM | 6.1
Cc1cnc(Nc2ccc(C(=O)N3CCC(N4CCCC4)CC3)cc2)nc1-c1cc2ccccc2s1 | JAK2 JH1 | binding | 1 µM | 0
CS(=O)(=O)N1CCCC(NC(=O)[C@H](CCC2CCCCC2)NC(=O)c2ccc(CNC(=O)c3cnc4ccccn34)cc2)C1 (stereo partly shown) | JAK2 JH1 | cell-free assay | 0.1 µM | 100
